Screens deposited in PubChem BioAssay by several laboratories.
Hits are enriched below; roughly 3.5% of the tested compounds scored in any of these assays.
FXIIa inh: blocks human coagulation factor XIIa protease activity. P00748. purified FXIIa, Boc-QGR-AMC fluorogenic substrate, 2 h. inhibition, % at 5 µM. 220,000 tested, 0.3% active. AID 800; in the data active = inhibition above about 40%
KLK5 inh: inhibitors of human kallikrein 5; Q9Y337; recombinant hK5, fluorogenic AMC substrate cleavage; inhibition, % at 5 µM; 210,000 tested, 0.59% active; AID 873;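 active = inhibition of 40% or more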
Target sequence (Q9Y337 67-293 limits assumed): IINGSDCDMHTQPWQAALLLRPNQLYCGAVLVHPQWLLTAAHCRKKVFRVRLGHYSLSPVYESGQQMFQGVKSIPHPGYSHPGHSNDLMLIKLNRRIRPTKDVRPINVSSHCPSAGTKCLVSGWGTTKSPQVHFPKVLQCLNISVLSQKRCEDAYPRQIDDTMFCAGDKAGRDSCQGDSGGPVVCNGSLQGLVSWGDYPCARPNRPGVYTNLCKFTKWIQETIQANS
AHR activator: activates the human aryl hydrocarbon receptor. P35869. AHR-responsive luciferase reporter cells, luminescence. activation, % at 5 µM. 320,000 tested, 2.5% active. AID 2796; in the data active = activation above about 47%
STAT3 act: increases IL-6 driven STAT3 reporter signal | U3A cells, IL-6 STAT3-luciferase reporter, luminescence; 100% = signal with IL-6 EC80 alone | activation (% of control), % at 5.6 µM | 190,000 tested, 0.91% active | AID 871;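 active = activation above the screen-wide mean of compound activation plus 3 SD, cut at about 130% in these data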
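Test system: human U3A cells carrying STAT3-luciferase construct; control set: IL-6-only wells as 100% reference; timing: compound pre-incubation 1 h before IL-6, then 6 h stimulation at 37 °C; also added: IL-6 stimulus at 33 ng/mL final; evaluation: % activation versus median of IL-6-stimulated wells; detection: reporter luminescence signal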
FXIa inh: inhibitors of human coagulation factor XIa. P03951. purified FXIa, Boc-Glu-Ala-Arg-AMC fluorogenic substrate. AID 798. 220,000 tested, 0.14% active. inhibition, % at 5 µM;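 active = inhibition of at least 40%; inactive = inhibition below 40%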;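 also: fluorescence of freed AMC excited at 355 nm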
Thrombin inh: blocks human thrombin protease activity. P00734. alpha-thrombin, Boc-VPR-AMC fluorogenic substrate cleavage. inhibition, % at 5 µM. 220,000 tested, 0.26% active. AID 1046;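 active = inhibition at or above 40%; inactive = inhibition below 40%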
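Material: human alpha-thrombin enzyme / Medium: pH 7.5 Tris (50 mM) with NaCl 150 mM, Tween 20 0.05% / Compound: single-point dosing at 5 µM, 0.2% DMSO / Incubation: enzyme reaction carried out at room temperature / Detection: AMC fluorescence, 355/460 nm / Read-out basis: percent inhibition scaled between no-compound controls and no-enzyme blanks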
Of the large screens only hits and unclear results are named; the others gave an inactive call.

COC(=O)C(NC(=O)CSc1nc(N)cc(=O)[nH]1)c1ccccc1 (stereo unspecified)	none
Cc1cc2nc(-c3ccc(SCC(=O)N4CCc5ccccc54)nc3)[nH]c2cc1C	STAT3 act 138
CC(=O)Nc1cccc(-c2nc3ccccc3[nH]2)c1	AHR activator 47
COc1ccccc1N=Nc1ccc(O)c2ncccc12	AHR activator 51 (no result: FXIIa inh, KLK5 inh, STAT3 act, FXIa inh, Thrombin inh)
Cc1nc(-c2ccc3c(c2)OCO3)cs1	none
c1cc2c3c(cccc3c1)NC1(CCC3(CC1)Nc1cccc4cccc(c14)N3)N2	AHR activator 48.9 (no result: STAT3 act)
Cc1cc(Br)ccc1NC(=O)CNC(=O)c1ccc(-n2cncn2)c([N+](=O)[O-])c1	none (no result: FXIIa inh, KLK5 inh, STAT3 act, FXIa inh, Thrombin inh)
CCN(C(=O)c1ccco1)c1nc(CC(=O)Nc2ccc(Cl)cc2)cs1	AHR activator 78
COc1cccc(N2CCN(C(=O)c3cc4c(s3)CCCCC4)CC2)c1	none (no result: FXIIa inh, KLK5 inh, STAT3 act, FXIa inh, Thrombin inh)
Cc1cc(C)nc(SCCS(=O)(=O)Cc2ccc(Cl)cc2)n1	none
CCOCCn1c(-c2ccc(OC)cc2)nc2ccccc21	FXIIa inh 54, KLK5 inh 42
Cc1ccc(-c2nc(N/N=C/c3cccnc3)c3ccccc3n2)cc1	AHR activator 62
CCN1Cc2c(/C=C/c3ccccc3)nc3ccc(OC)cc3c2N(c2cccc(Cl)c2)C1	AHR activator 65 (no result: STAT3 act)
Cc1cccc(N/N=C/c2ccccc2O)c1	AHR activator 65
CCCOC1CCCN(C(=O)CCc2nnc(CCCCc3ccccc3)o2)C1 (stereo unspecified)	none (no result: KLK5 inh)
C/C(CC(=O)Nc1ccc(Cl)cc1C(F)(F)F)=N\NC(=O)c1cccs1	none (no result: STAT3 act)
Cc1cccc(OC(=O)NCCOC(=O)N(O)c2ccc(Cl)cc2)c1	AHR activator 53
Cc1ccc(NS(=O)(=O)c2ccc(NC(=O)c3cccs3)cc2)cc1	none
COc1ccc(OCc2cc(/C=N\NC(=O)c3ccccc3)ccc2OC)cc1	none (no result: FXIIa inh, KLK5 inh, STAT3 act, FXIa inh, Thrombin inh)
Cc1cc(C)nc(NC(=NCCc2c[nH]c3ccccc23)NC(=O)Nc2ccccc2)n1	AHR activator 52
Cc1cc(C)cc(N=Cc2[nH]c3ccc(Br)c(Cl)c3c2O)c1	none
CN(CC(=O)Nc1ccc(Cl)c(Cl)c1)C(=O)c1cccc2cccnc12	none (no result: FXIIa inh, KLK5 inh, STAT3 act, FXIa inh, Thrombin inh)
Cc1nc(=O)c(-c2ccccc2)c(C)n1CC1CCCO1 (stereo unspecified)	KLK5 inh 74
Cc1ccccc1-c1cc(C(=O)NCc2cccc(Br)c2)nn1CC1CC(c2cccc([N+](=O)[O-])c2)=NO1 (stereo unspecified)	none (no result: FXIIa inh, KLK5 inh, STAT3 act, FXIa inh, Thrombin inh)
COc1cc(NCCC(=O)c2cccs2)c(OC)cc1Cl	AHR activator 51.1
COc1cc(CN2CCNC(=O)C2CC(=O)NC2CCCC2)cc(OC)c1 (stereo unspecified)	none (no result: FXIIa inh, KLK5 inh, STAT3 act, FXIa inh, Thrombin inh)
Cc1c(C(=O)Nc2ccc(S(=O)(=O)Nc3ncccn3)cc2)oc2ccccc12	none (no result: FXIIa inh, KLK5 inh, STAT3 act, FXIa inh, Thrombin inh)
Cc1ccc2c(c1)N(CC(=O)N1CCCC1)C(=O)C(C)O2 (stereo unspecified)	none (no result: FXIIa inh, KLK5 inh, STAT3 act, FXIa inh, Thrombin inh)
N#CC1=C(N)NC(SCc2ccc(Cl)cc2)=C(C#N)C12CCCCC2	none
COc1cc(/C=N/Nc2nc3ccccc3[nH]2)ccc1O	AHR activator 55
O=C1Nc2ccccc2S/C1=C\C(=O)N1CCCC1	AHR activator 64
Cc1cc(OCC(=O)NC2CC(C)(C)NC(C)(C)C2)c2c(C)c(C)c(=O)oc2c1	none (no result: FXIIa inh, KLK5 inh, STAT3 act, FXIa inh, Thrombin inh)
O=C(CCCCCCCC(=O)c1ccccc1)c1ccccc1	none
O=C(NCc1ccncc1)c1ccc(Br)o1	FXIIa inh 41.2
Clc1cc(Cl)cc(Nc2ncnc(-n3cccc3)n2)c1	AHR activator 54.1 (no result: STAT3 act)
CC1CCN(S(=O)(=O)c2ccc3c(c2)NC(=O)CS3)CC1	none (no result: FXIIa inh, KLK5 inh, STAT3 act, FXIa inh, Thrombin inh)
Cc1cc(-c2ccc(Cl)cc2)n2nc(C)cc2n1	none (no result: FXIIa inh, KLK5 inh, STAT3 act, FXIa inh, Thrombin inh)
COc1cc2c(cc1NC(=S)Nc1cccc(C)c1)oc1ccccc12	AHR activator 84
Cc1ccc(Nc2nc(N)c([N+](=O)[O-])c(N3CCC(C)CC3)n2)cc1C	none
N#CC1=C(N)SC(N)=C(C#N)C1CCc1ccccc1	AHR activator 86.0
Nc1nnnn1/N=C/c1ccccc1OCc1ccc(Cl)cc1Cl	AHR activator 73
COc1ccc(OCCCC(=O)Nc2cccc(C(C)=O)c2)cc1	none
COc1ccc(S(=O)(=O)N2CCC(C(=O)NCCCc3ccccc3)CC2)cc1	none (no result: FXIIa inh, KLK5 inh, STAT3 act, FXIa inh, Thrombin inh)
O=[N+]([O-])c1cccc(C(=Nc2cccc(Cl)c2)NO)c1	AHR activator 88.5
O=C(NN=C1c2ccccc2-c2ccccc21)c1ccccc1	AHR activator 59 (no result: FXIIa inh, KLK5 inh, STAT3 act, FXIa inh, Thrombin inh)
COc1ccc(S(=O)(=O)N2CCCOC2CNC(=O)C(=O)NC2CCCC2)cc1 (stereo unspecified)	none (no result: FXIIa inh, KLK5 inh, STAT3 act, FXIa inh, Thrombin inh)
Cc1cccc(C(=O)NC2CCN(CC(=O)Nc3ccccc3Cl)CC2)c1	none (no result: FXIIa inh, KLK5 inh, STAT3 act, FXIa inh, Thrombin inh)
COc1ccccc1CN1CCNC(=O)C1CC(=O)N(C)Cc1cnccn1 (stereo unspecified)	FXIIa inh 49.3, KLK5 inh 41.8 (no result: AHR activator)
O=C(NCCNCCO)c1c(O)c2cccc3c2n(c1=O)CCC3	AHR activator 58.1
CCCn1nnc(NC(=O)c2ccc3c(c2)OCO3)n1	none (no result: STAT3 act)
Cc1nn(-c2ccccc2)c(C)c1/C=N/NC(=O)CSc1nnc(SCc2cccc3ccccc23)s1	none
COc1cc(NC(=S)Nc2ccccn2)cc(OC)c1OC	AHR activator 77
CCCCn1c(N)c(N(CC(C)C)C(=O)c2cc3c(s2)CCCCC3)c(=O)[nH]c1=O	none (no result: FXIIa inh, KLK5 inh, STAT3 act, FXIa inh, Thrombin inh)
O=C(Nc1ccccn1)C(=O)Nc1ccccn1	none (no result: STAT3 act)
O=C(NCc1ccc(Cl)cc1)c1csc(-c2cccnc2)n1	AHR activator 52 (no result: STAT3 act)
O=C(Nc1cccc(-c2cn3ccccc3n2)c1)C1CC1	AHR activator 65
CC(C)/C=C1\CCc2c([nH]c3ccccc23)C1=O	AHR activator 57 (no result: KLK5 inh)
CCCOC(=O)C(C)n1cnc2scc(-c3ccc(C)cc3)c2c1=O (stereo unspecified)	none (no result: FXIIa inh, KLK5 inh, STAT3 act, FXIa inh, Thrombin inh)
CCOc1ccc(CN(C)C(=O)CN2C(=O)NC(c3ccccc3)(c3ccccc3)C2=O)cc1	none (no result: FXIIa inh, KLK5 inh, STAT3 act, FXIa inh, Thrombin inh)
O=C(Oc1ccc(-c2csnn2)cc1)c1cccs1	none (no result: STAT3 act)
c1ccc(Nc2nc3ccccc3n3nnnc23)cc1	none (no result: STAT3 act)
CC1(C)CC(=O)C=C(c2ccc3c(c2)OCO3)C1	AHR activator 59 (no result: FXIIa inh, KLK5 inh, STAT3 act, FXIa inh, Thrombin inh)
Cc1nn(-c2ccccc2)c2nc(N)c(C#N)c(-c3ccc(F)cc3)c12	none
O=C(N/N=C/c1ccc([N+](=O)[O-])o1)c1cc(-c2ccncc2)nc2ccccc12	none
Cc1c(-c2cc(Br)ccc2O)nc2cc3c(cc2c1C)OCO3	AHR activator 63 (no result: FXIIa inh, KLK5 inh, STAT3 act, FXIa inh, Thrombin inh)
Cc1cc(C)n(-c2nc(-c3ccc(Cl)cc3)cs2)n1	AHR activator 60
Cc1ccc(NC(=O)c2sccc2-n2cccc2)c(C)c1	none
